Experiment [1] concerns toad urinary bladder. Description: Hydroosmotic response of the toad urinary bladder. The experiment is classed as cell-based, Bufo marinus. Particulars: serosal bath, concentrations as high as 2.86 X 10^-6 M. An outline of the steps:
(§1)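 Bufo marinus, 150-250 g, both sexes, kept on moist peat moss and pithed. Bentley sac hemibladders filled with dilute Ringer were preincubated 2 h in stirred full-strength Ringer, then moved to the challenge bath. Water loss was read as sac weight loss at 30 min intervals; sacs were emptied, refilled with fresh dilute Ringer and placed in a fresh bath after each weighing.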

Experiment [2] relates to toad urinary bladder. Briefly: Noncompetitive antagonism of the hydroosmotic response. The experiment is classed as cell-based, Bufo marinus. The method, boiled down: as §1
Experiment [3] relates to toad urinary bladder. Particulars: note added in proof; ref Chiu, P.J.S. and W.H. Sawyer. 1970; cited from earlier work.
Experiment [4] deals with toad urinary bladder. Particulars: cited from earlier work; for pD2 of reference agonist: Table II, ± SEM.
[5] abbreviates: calculated on the basis of earlier data, ref Eggena et al. (18).

Read-outs that look alike come from different tables or passages of the source. Bridge positions count the residues as written; N and C are the ends. Ends that are not written are not given here.

In the case of `CCCCC[C@H](O)/C=C/[C@H]1[C@H](O)CC(=O)[C@@H]1CCCCCCC(=O)O` [PGE1, prostaglandin E1], the “Hydroosmotic activity per se (bladder permeability to water)” value in experiment [1] is “did not increase the bladder permeability to water”. Besides, the “Effect on response to oxytocin-theophylline combination” value in experiment [2] (2.9 X 10^-7 M PGE1, 1 X 10^-9 M oxytocin + 4 X 10^-3 M theophylline, eight experiments) was “reduced by PGE1 to almost basal levels”. Besides, the “Effect on response to cyclic AMP-theophylline combination” value in experiment [2] (2.9 X 10^-7 M PGE1, 2.5 X 10^-3 M cyclic AMP + 4 X 10^-3 M theophylline, eight experiments) is on record as “only minimally”. Further, in experiment [2] (2.9 X 10^-7 M PGE1, fraction of maximal response (0.80 without PGE1), ± SEM), the “Maximal response to dibutyryl cyclic AMP in the presence of PGE1” value is recorded as 0.72. Also, the “Maximal response to theophylline in the presence of PGE1” value in experiment [2] (fraction of maximal response (0.78 without PGE1), ± SEM) is 0.10. The “Diminution in the maximal response to oxytocin in the presence of PGE1, average” value in experiment [2] (fraction of maximal response, ± 0.10, considerable variation) is 0.77.

For the compound “[4-leucine]-oxytocin (CYILNCPLG; ends and bridges not checked; cysteine pairing not given here; UniProt P01178 20-28, looked up, variant Q4L)”, the “Inhibition of the hydroosmotic action of [8-arginine]-vasopressin and [8-arginine]-vasotocin” value in experiment [3] was “competitively in- hibits”.

Turning to [5-ornithine]-oxytocin, the “pD2 of reference agonist” value in experiment [4] (ref Havran et al. (22)) was 4.92.

For the compound “[8-arginine]-vasopressin (CYFQNCPRG-NH2; disulfide 1-6; UniProt P01185 20-28, looked up)”, the “pD2 of reference agonist” value in experiment [4] (setting [5]) is listed as 9.40.

Take oxytocin: the “pD2 of reference agonist” value in experiment [4] (setting [5]) is reported as 8.63. Moreover, the Maximal hydroosmotic response in experiment [4] was 100%.

The record behind these values is publication PMC2225856 (The Journal of General Physiology, 1970).
